ChEMBL document CHEMBL2046300, “A laccase-catalysed one-pot synthesis of aminonaphthoquinones and their anticancer activity” (2012)

System: TK-10
Test: Antiproliferative activity against human TK10 cells after 48 hrs by SRB assay
Format: functional
Conditions: TK-10, 48 h
In short: (§1)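 Cells kept as monolayers in RPMI with 5% FBS, 2 mM L-glutamine and 50 μg/mL gentamicin (37 °C, 5% CO2), used at passages 3–19. They were plated at 7–10 000 cells/well for 24 h, with a T0 plate TCA-fixed at drug addition. Compounds in DMSO, diluted in medium, at 5 concentrations (0.01–100 μM) for 48 h, duplicate. SRB read at 540 nm; net % growth gave GI50, TGI, LC50.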

SMILES	GI50 [µM]	TGI [µM]
COc1cc([C@@H]2c3cc4c(cc3[C@@H](O[C@@H]3O[C@@H]5CO[C@@H](C)O[C@H]5[C@H](O)[C@H]3O)[C@H]3COC(=O)[C@H]23)OCO4)cc(OC)c1O [ETOPOSIDE]	7.19	49.7
O=C(O)C1=C(Nc2ccccc2Cl)C(=O)c2ccccc2C1=O	80.7	> 100
O=C(O)C1=C(Nc2cccc(F)c2)C(=O)c2ccccc2C1=O	24.7	> 100
O=C(O)C1=C(Nc2ccc(Cl)cc2F)C(=O)c2ccccc2C1=O	13.4	93.3
O=C(O)C1=C(Nc2ccccc2)C(=O)c2ccccc2C1=O	74.1	
O=C(O)C1=C(Nc2cccc(Cl)c2)C(=O)c2ccccc2C1=O	35.9	> 100
CC(C)c1ccc(NC2=C(C(=O)O)C(=O)c3ccccc3C2=O)cc1	8.38	63.6
O=C(O)C1=C(Nc2ccc(Cl)cc2)C(=O)c2ccccc2C1=O	13	79
O=C(O)C1=C(Nc2ccc(CCO)cc2)C(=O)c2ccccc2C1=O	91.1	> 100
O=C(O)C1=C(Nc2ccccc2F)C(=O)c2ccccc2C1=O	36.9	> 100
O=C(O)C1=C(Nc2ccc(F)cc2)C(=O)c2ccccc2C1=O	46.6	> 100
N#Cc1cccc(NC2=C(C(=O)O)C(=O)c3ccccc3C2=O)c1	23.7	76.2

Same assay, conditions: TK-10, 48 h, read-out: LC50 (the source's name)

SMILES	CC50 [µM]
COc1cc([C@@H]2c3cc4c(cc3[C@@H](O[C@@H]3O[C@@H]5CO[C@@H](C)O[C@H]5[C@H](O)[C@H]3O)[C@H]3COC(=O)[C@H]23)OCO4)cc(OC)c1O [ETOPOSIDE]	> 100
O=C(O)C1=C(Nc2ccccc2Cl)C(=O)c2ccccc2C1=O	> 100
O=C(O)C1=C(Nc2cccc(F)c2)C(=O)c2ccccc2C1=O	> 100
O=C(O)C1=C(Nc2ccc(Cl)cc2F)C(=O)c2ccccc2C1=O	> 100
O=C(O)C1=C(Nc2ccccc2)C(=O)c2ccccc2C1=O	> 100
O=C(O)C1=C(Nc2cccc(Cl)c2)C(=O)c2ccccc2C1=O	> 100
CC(C)c1ccc(NC2=C(C(=O)O)C(=O)c3ccccc3C2=O)cc1	> 100
O=C(O)C1=C(Nc2ccc(Cl)cc2)C(=O)c2ccccc2C1=O	> 100
O=C(O)C1=C(Nc2ccc(CCO)cc2)C(=O)c2ccccc2C1=O	> 100
O=C(O)C1=C(Nc2ccccc2F)C(=O)c2ccccc2C1=O	> 100
O=C(O)C1=C(Nc2ccc(F)cc2)C(=O)c2ccccc2C1=O	> 100
N#Cc1cccc(NC2=C(C(=O)O)C(=O)c3ccccc3C2=O)c1	> 100

System: UACC-62
Test: Antiproliferative activity against human UACC62 cells after 48 hrs by SRB assay
Format: functional
Conditions: UACC-62, 48 h
In short: as §1

SMILES	GI50 [µM]	TGI [µM]
COc1cc([C@@H]2c3cc4c(cc3[C@@H](O[C@@H]3O[C@@H]5CO[C@@H](C)O[C@H]5[C@H](O)[C@H]3O)[C@H]3COC(=O)[C@H]23)OCO4)cc(OC)c1O [ETOPOSIDE]	0.89	52.7
O=C(O)C1=C(Nc2ccccc2Cl)C(=O)c2ccccc2C1=O	31	65.8
O=C(O)C1=C(Nc2cccc(F)c2)C(=O)c2ccccc2C1=O	5.28	13.7
O=C(O)C1=C(Nc2ccc(Cl)cc2F)C(=O)c2ccccc2C1=O	4.17	7.94
O=C(O)C1=C(Nc2ccccc2)C(=O)c2ccccc2C1=O	6.66	30.7
O=C(O)C1=C(Nc2cccc(Cl)c2)C(=O)c2ccccc2C1=O	17	49.1
CC(C)c1ccc(NC2=C(C(=O)O)C(=O)c3ccccc3C2=O)cc1	5.19	10.8
O=C(O)C1=C(Nc2ccc(Cl)cc2)C(=O)c2ccccc2C1=O	3.98	7.83
O=C(O)C1=C(Nc2ccc(CCO)cc2)C(=O)c2ccccc2C1=O	7.17	35.3
O=C(O)C1=C(Nc2ccccc2F)C(=O)c2ccccc2C1=O	5.67	23.3
O=C(O)C1=C(Nc2ccc(F)cc2)C(=O)c2ccccc2C1=O	7.54	35
N#Cc1cccc(NC2=C(C(=O)O)C(=O)c3ccccc3C2=O)c1	3.99	7.17

Same assay, conditions: UACC-62, 48 h, read-out: LC50 (the source's name)

SMILES	CC50 [µM]
COc1cc([C@@H]2c3cc4c(cc3[C@@H](O[C@@H]3O[C@@H]5CO[C@@H](C)O[C@H]5[C@H](O)[C@H]3O)[C@H]3COC(=O)[C@H]23)OCO4)cc(OC)c1O [ETOPOSIDE]	> 100
O=C(O)C1=C(Nc2ccccc2Cl)C(=O)c2ccccc2C1=O	> 100
O=C(O)C1=C(Nc2cccc(F)c2)C(=O)c2ccccc2C1=O	59.4
O=C(O)C1=C(Nc2ccc(Cl)cc2F)C(=O)c2ccccc2C1=O	40.4
O=C(O)C1=C(Nc2ccccc2)C(=O)c2ccccc2C1=O	73.1
O=C(O)C1=C(Nc2cccc(Cl)c2)C(=O)c2ccccc2C1=O	81.2
CC(C)c1ccc(NC2=C(C(=O)O)C(=O)c3ccccc3C2=O)cc1	58.1
O=C(O)C1=C(Nc2ccc(Cl)cc2)C(=O)c2ccccc2C1=O	55.1
O=C(O)C1=C(Nc2ccc(CCO)cc2)C(=O)c2ccccc2C1=O	72
O=C(O)C1=C(Nc2ccccc2F)C(=O)c2ccccc2C1=O	65.4
O=C(O)C1=C(Nc2ccc(F)cc2)C(=O)c2ccccc2C1=O	72.1
N#Cc1cccc(NC2=C(C(=O)O)C(=O)c3ccccc3C2=O)c1	19.3

System: MCF7
Test: Antiproliferative activity against human MCF7 cells after 48 hrs by SRB assay
Format: functional
Conditions: MCF7, 48 h
In short: as §1

SMILES	GI50 [µM]	TGI [µM]
COc1cc([C@@H]2c3cc4c(cc3[C@@H](O[C@@H]3O[C@@H]5CO[C@@H](C)O[C@H]5[C@H](O)[C@H]3O)[C@H]3COC(=O)[C@H]23)OCO4)cc(OC)c1O [ETOPOSIDE]	0.56	> 100
O=C(O)C1=C(Nc2ccccc2Cl)C(=O)c2ccccc2C1=O	63.5	> 100
O=C(O)C1=C(Nc2cccc(F)c2)C(=O)c2ccccc2C1=O	9.08	48.4
O=C(O)C1=C(Nc2ccc(Cl)cc2F)C(=O)c2ccccc2C1=O	21.4	54.9
O=C(O)C1=C(Nc2ccccc2)C(=O)c2ccccc2C1=O	42.6	> 100
O=C(O)C1=C(Nc2cccc(Cl)c2)C(=O)c2ccccc2C1=O	43.2	> 100
CC(C)c1ccc(NC2=C(C(=O)O)C(=O)c3ccccc3C2=O)cc1	37.7	> 100
O=C(O)C1=C(Nc2ccc(Cl)cc2)C(=O)c2ccccc2C1=O	17.2	55.1
O=C(O)C1=C(Nc2ccc(CCO)cc2)C(=O)c2ccccc2C1=O	54.9	> 100
O=C(O)C1=C(Nc2ccccc2F)C(=O)c2ccccc2C1=O	9.84	50.8
O=C(O)C1=C(Nc2ccc(F)cc2)C(=O)c2ccccc2C1=O	38.1	98.9
N#Cc1cccc(NC2=C(C(=O)O)C(=O)c3ccccc3C2=O)c1	15.1	53.8

Same assay, conditions: MCF7, 48 h, read-out: LC50 (the source's name)

SMILES	CC50 [µM]
COc1cc([C@@H]2c3cc4c(cc3[C@@H](O[C@@H]3O[C@@H]5CO[C@@H](C)O[C@H]5[C@H](O)[C@H]3O)[C@H]3COC(=O)[C@H]23)OCO4)cc(OC)c1O [ETOPOSIDE]	> 100
O=C(O)C1=C(Nc2ccccc2Cl)C(=O)c2ccccc2C1=O	> 100
O=C(O)C1=C(Nc2cccc(F)c2)C(=O)c2ccccc2C1=O	91
O=C(O)C1=C(Nc2ccc(Cl)cc2F)C(=O)c2ccccc2C1=O	88.5
O=C(O)C1=C(Nc2ccccc2)C(=O)c2ccccc2C1=O	> 100
O=C(O)C1=C(Nc2cccc(Cl)c2)C(=O)c2ccccc2C1=O	> 100
CC(C)c1ccc(NC2=C(C(=O)O)C(=O)c3ccccc3C2=O)cc1	> 100
O=C(O)C1=C(Nc2ccc(Cl)cc2)C(=O)c2ccccc2C1=O	93
O=C(O)C1=C(Nc2ccc(CCO)cc2)C(=O)c2ccccc2C1=O	> 100
O=C(O)C1=C(Nc2ccccc2F)C(=O)c2ccccc2C1=O	92.2
O=C(O)C1=C(Nc2ccc(F)cc2)C(=O)c2ccccc2C1=O	> 100
N#Cc1cccc(NC2=C(C(=O)O)C(=O)c3ccccc3C2=O)c1	92.4

System: HeLa
Test: Antiproliferative activity against human HeLa cells after 48 hrs by SRB assay
Format: functional
Conditions: not given

SMILES	GI50 [µM]	TGI [µM]
COc1cc([C@@H]2c3cc4c(cc3[C@@H](O[C@@H]3O[C@@H]5CO[C@@H](C)O[C@H]5[C@H](O)[C@H]3O)[C@H]3COC(=O)[C@H]23)OCO4)cc(OC)c1O [ETOPOSIDE]	3.56	40.2
O=C(O)C1=C(Nc2ccccc2Cl)C(=O)c2ccccc2C1=O	28	60.3
O=C(O)C1=C(Nc2cccc(F)c2)C(=O)c2ccccc2C1=O	28	60.3
O=C(O)C1=C(Nc2ccc(Cl)cc2F)C(=O)c2ccccc2C1=O	25.2	55.5
O=C(O)C1=C(Nc2ccccc2)C(=O)c2ccccc2C1=O	49.2	97.2
O=C(O)C1=C(Nc2cccc(Cl)c2)C(=O)c2ccccc2C1=O	37.3	70.7
CC(C)c1ccc(NC2=C(C(=O)O)C(=O)c3ccccc3C2=O)cc1	38.3	73
O=C(O)C1=C(Nc2ccc(Cl)cc2)C(=O)c2ccccc2C1=O	24.8	55.4
O=C(O)C1=C(Nc2ccc(CCO)cc2)C(=O)c2ccccc2C1=O	72.5	> 100
O=C(O)C1=C(Nc2ccccc2F)C(=O)c2ccccc2C1=O	47.5	97
O=C(O)C1=C(Nc2ccc(F)cc2)C(=O)c2ccccc2C1=O	36.2	67.3
N#Cc1cccc(NC2=C(C(=O)O)C(=O)c3ccccc3C2=O)c1	16	49.1

Same assay, conditions: read-out: LC50 (the source's name)

SMILES	CC50 [µM]
COc1cc([C@@H]2c3cc4c(cc3[C@@H](O[C@@H]3O[C@@H]5CO[C@@H](C)O[C@H]5[C@H](O)[C@H]3O)[C@H]3COC(=O)[C@H]23)OCO4)cc(OC)c1O [ETOPOSIDE]	87.5
O=C(O)C1=C(Nc2ccccc2Cl)C(=O)c2ccccc2C1=O	90.2
O=C(O)C1=C(Nc2cccc(F)c2)C(=O)c2ccccc2C1=O	92.5
O=C(O)C1=C(Nc2ccc(Cl)cc2F)C(=O)c2ccccc2C1=O	85.9
O=C(O)C1=C(Nc2ccccc2)C(=O)c2ccccc2C1=O	> 100
O=C(O)C1=C(Nc2cccc(Cl)c2)C(=O)c2ccccc2C1=O	> 100
CC(C)c1ccc(NC2=C(C(=O)O)C(=O)c3ccccc3C2=O)cc1	> 100
O=C(O)C1=C(Nc2ccc(Cl)cc2)C(=O)c2ccccc2C1=O	86.1
O=C(O)C1=C(Nc2ccc(CCO)cc2)C(=O)c2ccccc2C1=O	> 100
O=C(O)C1=C(Nc2ccccc2F)C(=O)c2ccccc2C1=O	> 100
O=C(O)C1=C(Nc2ccc(F)cc2)C(=O)c2ccccc2C1=O	98.4
N#Cc1cccc(NC2=C(C(=O)O)C(=O)c3ccccc3C2=O)c1	82.3
